From PubChem BioAssay
Most compounds without a hit are left out; they make up all but 1.9% or so of the library.
DNMT1 block = human DNMT1 methyltransferase inhibitors, primary screen, biochemical, molecular beacon, fluorescence, HinP1I cleavage, uHTS | inhibition (reported as % activation of signal), % at 10 µM | actives 0.83% (n = 360,000) | AID 588458, 2011; in the data active means inhibition above about 50%
SUMO1 PPI mod = modulators of SUMO1 protein-protein interactions, primary screen, biochemical, uHTS; Small ubiquitin-related modifier 1 (Homo sapiens), P63165; SUMO1 binding to a labelled peptide, TR-FRET, 1 h; inhibition, % at 20 µM; actives 0.33% (n = 360,000); AID 602429, 2012; in the data active means inhibition above about 37%
LMPTP inh = LMPTP phosphatase inhibitors, primary screen, biochemical, fluorescence intensity, uHTS | inhibition, % at 20 µM | Low molecular weight phosphotyrosine protein phosphatase (Homo sapiens), P24666 | actives 0.22% (n = 360,000) | recombinant LMPTP-A, OMFP fluorogenic substrate;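 active means compounds that cut the enzyme signal by at least half of the control window in the single-dose screen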;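 further: plate controls were DMSO wells with enzyme plus substrate for no effect and substrate without enzyme for full effect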
Target sequence (P24666 whole entry, looked up): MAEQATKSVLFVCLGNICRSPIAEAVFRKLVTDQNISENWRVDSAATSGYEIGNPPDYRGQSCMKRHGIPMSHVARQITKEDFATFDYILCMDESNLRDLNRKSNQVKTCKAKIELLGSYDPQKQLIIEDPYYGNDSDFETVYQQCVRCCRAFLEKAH
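Assay system: LMPTP-A enzyme. Input: 0.625 nM LMPTP-A final. Probe or stimulus: 400 µM OMFP. Compound dosing: single 20 µM dose. Schedule: 50 min dark incubation at room temperature. Detection: fluorescence intensity of OMFP turnover product. Read-out: percent inhibition versus substrate-only and uninhibited controls. Benchmarks: no-enzyme low control, uninhibited high control.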
CSN inh = inhibitors of CSN-mediated cullin deneddylation, primary screen, biochemical, fluorescence polarization, uHTS. actives 0.38% (n = 360,000). inhibition, % at 12.5 µM. COP9 signalosome complex subunit 5 (Homo sapiens), Q92905. AID 651999, 2013. Purified CSN, SCF-Nedd8-OG deneddylation;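 active means pattern-corrected inhibition above about 35%, with an unprinted fluorescence ratio check between 0.5 and 1.5, limit read from the data, passing the limit was not always enough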;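 further: 0% = enzyme with substrate and 100% = substrate without enzyme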
Target sequence (Q92905 whole entry, looked up, one chain of several): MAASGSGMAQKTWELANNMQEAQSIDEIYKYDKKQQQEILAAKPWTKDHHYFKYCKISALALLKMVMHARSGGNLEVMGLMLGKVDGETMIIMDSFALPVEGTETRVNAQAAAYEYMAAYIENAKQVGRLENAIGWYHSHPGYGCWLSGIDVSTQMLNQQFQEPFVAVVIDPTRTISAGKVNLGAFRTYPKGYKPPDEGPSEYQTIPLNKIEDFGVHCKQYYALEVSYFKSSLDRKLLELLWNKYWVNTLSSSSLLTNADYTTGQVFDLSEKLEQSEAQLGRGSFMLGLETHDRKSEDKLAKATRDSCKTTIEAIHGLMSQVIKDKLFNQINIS
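Detection – fluorescence polarization · System – HEK293T-derived human Csn5 enzyme · Controls – substrate-only high control, full reaction low control · Timing – 90 min, room temperature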
STEP block = STEP phosphatase inhibitors, primary screen, biochemical, fluorescence intensity, uHTS. Tyrosine-protein phosphatase non-receptor type 5 (Homo sapiens), P54829. recombinant STEP, OMFP fluorogenic substrate. inhibition, % at 20 µM. actives 0.25% (n = 360,000). AID 588621, 2011;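 active means inhibition at 20 µM, scaled per plate between control wells, above about 37%, limit read from the data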;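 further: 0% = DMSO with enzyme and substrate and 100% = substrate only without enzyme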
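System: STEP (striatal-enriched tyrosine phosphatase) enzyme, cell-free; medium: Bis-Tris pH 6.0 buffer with DTT, detergent; dosing: 20 µM, 1% DMSO; times: reaction 20 min, ambient temperature; detection: fluorescence, 480/540 nm; read-out basis: normalized % inhibition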
Scp-1 inhibitor = Scp-1 phosphatase inhibitors, primary screen, biochemical, colorimetric, uHTS; Carboxy-terminal domain RNA polymerase II polypeptide A small phosphatase 1 (Homo …; Recombinant Scp1, phosphopeptide, malachite green phosphate absorbance; inhibition, % at 20 µM; actives 0.88% (n = 340,000);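 active means inhibition above about 50% at 20 µM, limit read from the data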;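 further: plate controls were DMSO wells with enzyme for no effect and wells lacking enzyme for full effect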
Target sequence (Q9GZU7 76-261 limits assumed): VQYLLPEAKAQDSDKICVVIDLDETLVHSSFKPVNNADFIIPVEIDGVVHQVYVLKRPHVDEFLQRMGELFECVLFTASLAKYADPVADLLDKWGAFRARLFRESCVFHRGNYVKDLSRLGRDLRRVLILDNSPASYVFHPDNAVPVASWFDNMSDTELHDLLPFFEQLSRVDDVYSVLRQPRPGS
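assay system = SCP-1 phosphatase catalytic domain, residues 76-261 | buffer or medium = 50 mM Tris acetate pH 5.5, 0.005% Tween-20, 10 mM MgCl2 | incubation = enzyme reaction 45 min at room temperature, colour 5 min, stabilisation 30 min | signal = Phosphate-binding colour reagent, absorbance read at 630 nm | measure = % inhibition at 20 µM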
Scp1 confirm = Scp-1 phosphatase inhibitors, retest, confirmation, biochemical, colorimetric, single concentration; shares compounds with Scp-1 inhibitor; recombinant SCP-1 catalytic domain, phosphate release, malachite green absorbance; inhibition, % at 20 µM; actives 61% (n = 2,500);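 further: plate controls were DMSO with enzyme for no effect and buffer wells lacking enzyme for full effect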
Scp-1 MG ctr = colorimetric readout interference by compounds, confirmation, artefact control for Scp-1 inhibitor project, biochemical, single concentration | 2,500 tested, under 10 active | Colorimetric interference counterscreen, malachite green absorbance 630 nm | apparent inhibition (interference), % at 20 µM | shares compounds with Scp-1 inhibitor;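 further: compounds added after enzyme reaction finished so only phosphate colour detection is probed; plate controls were DMSO wells with completed Scp-1 reaction for no effect and substrate wells lacking enzyme for full effect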
Scp1 DSF = Scp-1 binding by thermal shift, confirmation, orthogonal assay for Scp-1 inhibitor project, biophysical, differential scanning fluorimetry. actives 25% (n = 1,500). thermal shift relative to vanadate control, % at 40 µM. shares compounds with Scp-1 inhibitor. Recombinant SCP1, Sypro Orange thermal shift Tm;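 active means substances whose mean melting-temperature shift, as a percentage of the reference inhibitor's shift, reaches about 5.3%, limit read from the data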;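 further: 0% = Tm of DMSO wells and 100% = Tm with sodium orthovanadate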
Numbers without * were called inactive; . = no result given.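 How the source made its calls, unless noted: active means inhibition of at least 30% at 20 µM; inactive means the rest.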

SMILES	DNMT1 block	SUMO1 PPI mod	LMPTP inh	CSN inh	STEP block	Scp-1 inhibitor	Scp1 confirm	Scp-1 MG ctr	Scp1 DSF
CCCC(=O)Nc1ccc(S(=O)(=O)N2CCc3ccccc32)cc1	-2.2	3.7	-0.5	2.4	-2.2	.	.	.	.
COc1cccc(CN2CCNC(=O)C2CC(=O)NCCN2CCCCC2=O)c1 (stereo not drawn)	-1.6	-6.7	-2.8	1.7	-3.0	5.8	.	.	.
COc1ccc(NC(=O)CSc2nnc(-c3ccco3)c(-c3ccco3)n2)cc1OC	-4.4	-12.4	1.4	1.1	-2.2	12.2	.	.	.
O=C(Cn1cnc2c(nnn2-c2cccc(Cl)c2)c1=O)NCc1ccccc1	33.9	7.0	32.6	10.2	7.9	52.8*	61.7*	-17.5	-5.2
Cc1cc(C)c2cc(C(=O)N3CCN(c4ncccc4C(F)(F)F)CC3)[nH]c2c1	-8.3	-2.3	4.5	-0.3	-0.1	3.1	.	.	.
O=C(N/N=C/C(Cl)=C/c1ccccc1)c1ccc2c(c1)OCO2	8.2	1.8	56.2*	1.8	37.5	101.0*	53.1*	-17.5	-15.0
COc1ccc2cc3cc(C(=O)NCc4ccco4)oc3nc2c1	4.9	-5.9	0.1	0.8	3.4	60.7*	56.0*	-12.6	-13.3
CSc1nnc(-c2ccc(NC(=O)CCc3ccccc3)cc2)n1C	7.8	0.5	-2.5	-4.4	-3.8	101.6*	-5.0	-15.6	.
Cc1cc(C(=O)N/N=C/c2cc(Br)ccc2OC(=O)c2ccccc2)n[nH]1	15.2	-1.4	33.3	9.8	4.7	94.4*	64.5*	-5.2	-2.8
O=C(NCCc1ccccc1)c1ccc(-c2ccccc2C(F)(F)F)o1	.	.	.	.	.	96.8*	20.1	-27.2	.
COc1ccccc1NCCC(=O)O	0.9	-3.6	-1.1	-2.6	4.9	-2.0	.	.	.
CC(=O)Nc1sc(C)c(C)c1C(=O)OCC(=O)N(CC(C)C)c1c(N)n(Cc2ccccc2)c(=O)[nH]c1=O	39.9	3.9	-6.9	1.3	-3.0	-2.8	.	.	.
COc1cc(Br)cc(Br)c1OCC(=O)N/N=C/c1c(C)n(C)n(-c2ccccc2)c1=O	1.2	11.6	0.7	-3.2	1.3	-4.7	.	.	.
Cc1c(Br)c([N+](=O)[O-])nn1CC(=O)NC1CCCCCC1	4.3	-14.8	-0.9	0.4	-0.9	-2.3	.	.	.
CCN(CC(=O)NCc1cccs1)C(=O)COc1ccc(C(C)=O)cc1	3.2	0.6	0.3	-1.2	-3.3	59.0*	10.9	5.0	.
O=C(Cn1c2[n+](c3ccc(C(F)(F)F)cc31)CCCCC2)Nc1ccccc1	6.3	0.0	-1.6	-4.8	-1.9	61.6*	-17.5	-9.8	.
O=C(NC1CCOC1=O)OCc1ccccc1 (stereo not drawn)	4.8	1.1	-2.1	-0.8	1.2	.	.	.	.
Cc1cc(=O)oc2cc(NC(=O)c3cc(F)ccc3F)ccc12	17.8	16.6	17.3	5.2	18.6	85.8*	62.3*	-11.7	-28.9
COc1ccc(Cl)cc1S(=O)(=O)N1CCN(C(=O)COc2ccccc2)CC1	0.7	3.3	0.3	-0.5	2.3	-11.2	.	.	.
COc1ccc(C2/C=C\CN(C(=O)OCC3c4ccccc4-c4ccccc43)CC(=O)N2Cc2cccc(F)c2)cc1 (stereo not drawn)	2.3	-3.8	2.1	-1.1	0.1	-4.0	.	.	.
Cc1ccc(S(=O)(=O)N2CCCCC2)cc1C(=O)Nc1cccnc1	22.2	9.9	-0.6	4.8	2.4	52.5*	51.3*	-12.6	-12.6
Clc1ccc(-n2c(SCc3nc4ccccc4[nH]3)nnc2-c2ccncc2)cc1	2.1	2.0	0.2	2.7	0.6	-3.8	.	.	.
C[N+]1(CC(=O)OCCCc2ccccc2)CCOCC1	1.7	-0.9	-2.2	2.5	-4.9	99.6*	80.5*	-17.5	-9.7
CC(=O)COc1coc(CN2CCN(c3ccc(F)cc3)CC2)cc1=O	-1.0	3.4	-0.3	-2.5	-2.9	50.7*	-5.9	-7.6	.
COc1cc(NC(C)C(=O)N2CC(C)OC(C)C2)cc(OC)c1 (stereo not drawn)	-8.7	-1.9	-1.2	0.1	0.0	-8.1	.	.	.
SMILES	DNMT1 block	SUMO1 PPI mod	LMPTP inh	CSN inh	STEP block	Scp-1 inhibitor	Scp1 confirm	Scp-1 MG ctr	Scp1 DSF
Cc1ccc(CNC(=O)CCS(=O)(=O)c2ccc3c(c2)oc(=O)n3C)cc1	0.9	-7.5	-1.3	0.2	0.6	-4.0	.	.	.
CCOC(=O)C1=C(C)NC(=O)NC1c1c(OCC(=O)N2CCCCC2)ccc2ccccc12 (stereo not drawn)	4.9	-4.2	-0.2	0.1	1.5	-4.6	-8.4	-9.0	.
CCOc1ccc(NC(=O)c2cc3cc4ccc(OC)cc4nc3o2)cc1	46.6	1.0	22.4	-0.5	31.7	54.9*	40.9*	-10.1	-7.2
CCOC(=O)c1cn(CC)c2cc3c(cc2c1=O)OCO3	-2.2	8.3	-0.2	-1.8	-1.4	64.3*	-11.7	-5.2	.
Cc1ccc(C(=O)NC(=S)Nc2ccc(-c3ccc(CO)o3)cc2)cc1	-17.7	5.9	2.3	10.1	-0.3	-6.5	.	.	.
CCc1nc2oc3ccccc3c(=O)c2c(=O)n1Cc1ccccc1	-0.6	4.3	-1.6	0.2	0.4	-1.1	.	.	.
Cc1ccc(C)c(NC(=O)CN(C)C(=O)c2cccc(Oc3ccccc3)c2)c1	0.0	4.8	0.8	-2.8	1.3	-4.8	.	.	.
CC(C)c1cc(C(=O)NC2CCCCC2)no1	1.7	-2.2	-0.4	-3.8	-0.2	72.8*	-7.1	-4.3	.
